Source: ChEMBL document CHEMBL1687917, “Increased bioavailability of tricin-amino acid derivatives via a prodrug approach” (J Med Chem, 2011)

Key:
[1] = Cmax in Crl:CD (SD) rat at 300 mg/kg, po after 0.5 to 8 hrs by RP-HPLC; format: ADME, organism-based; design: dose 300 mg/kg, route oral; conditions: in vivo
Procedure, shortened: (§1)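 Male Crl:CD (SD) rats were given a single oral bolus of the prodrug by gavage at 100, 300 or 1000 mg kg^-1. Blood was drawn from the tail at 0, 0.5, 2, 4 and 8 h, and plasma was separated by centrifugation (6000 rpm, 10 min, 4 °C) and held at -25 °C for no more than 19 days. Released tricin was quantified. Two Cmax values were reported, with AUC over 0-8 h; means ± SEMs, n = 3.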

[2] = Cmax in Crl:CD (SD) rat at 1000 mg/kg, po after 0.5 to 8 hrs by RP-HPLC; format: ADME, organism-based; design: dose 1000 mg/kg, route oral; conditions: in vivo; procedure, shortened: as §1
[3] = Stability of the compound in MDCK cell lysate assessed as half life; format: ADME, cell-based, Canis lupus familiaris; conditions: dog
Procedure, shortened: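 Whole-cell lysate was prepared from 1.33 × 10⁶ MDCK cells with lysis buffer, and prodrugs were incubated with it. Half-life was taken as the time to 50% release of parent drug through carbamate hydrolysis by endogenous enzymes; means ± SEMs, n = 3.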

[4] = Cmax in Crl:CD (SD) rat at 100 mg/kg, po after 0.5 to 8 hrs by RP-HPLC; format: ADME, organism-based; design: dose 100 mg/kg, route oral; conditions: in vivo; procedure, shortened: as §1
[5] = AUC (0 to 8 hrs) in Crl:CD (SD) rat at 100 mg/kg, po after 0.5 to 8 hrs; format: ADME, organism-based; design: time < 8 hr, dose 100 mg/kg, route oral; conditions: plasma; procedure, shortened: as §1
[6] = tested on: Mus musculus; assay: Toxicity in Crlj:CD1 (ICR) mouse assessed as abnormal appearance at 300 mg/kg/day, po for 14 days; format: organism-based; design: route oral; conditions: in vivo, 336 h
[7] = tested on: Mus musculus; assay: Toxicity in Crlj:CD1 (ICR) mouse assessed as abnormal body weight at 300 mg/kg/day, po for 14 days; format: organism-based; design: route oral; conditions: in vivo, 336 h
[8] = tested on: Mus musculus; assay: Toxicity in Crlj:CD1 (ICR) mouse assessed as abnormal food consumption at 300 mg/kg/day, po for 14 days; format: organism-based; design: route oral; conditions: in vivo, 336 h
[9] = tested on: Mus musculus; assay: Toxicity in Crlj:CD1 (ICR) mouse assessed as abnormal hematology at 300 mg/kg/day, po for 14 days; format: organism-based; design: route oral; conditions: in vivo, 336 h
[10] = tested on: Mus musculus; assay: Toxicity in Crlj:CD1 (ICR) mouse assessed as abnormal blood chemistry at 300 mg/kg/day, po for 14 days; format: organism-based; design: route oral; conditions: in vivo, 336 h
[11] = tested on: Mus musculus; assay: Toxicity in Crlj:CD1 (ICR) mouse assessed as abnormal autopsy test at 300 mg/kg/day, po for 14 days; format: organism-based; design: route oral; conditions: in vivo, 336 h
[12] = AUC (0 to 8 hrs) in Crl:CD (SD) rat at 300 mg/kg, po after 0.5 to 8 hrs; format: ADME, organism-based; design: time < 8 hr, dose 300 mg/kg, route oral; conditions: plasma; procedure, shortened: as §1
[13] = AUC (0 to 8 hrs) in Crl:CD (SD) rat at 1000 mg/kg, po after 0.5 to 8 hrs; format: ADME, organism-based; design: time < 8 hr, dose 1000 mg/kg, route oral; conditions: plasma; procedure, shortened: as §1
[14] = tested on: Plasma; assay: Plasma concentration in Crl:CD (SD) rat at 100 mg/kg, po after 0.5 to 4 hrs; format: ADME, organism-based; design: dose 100 mg/kg, route oral; conditions: in vivo
Procedure, shortened: (§2)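 Tricin was suspended in 1% aqueous methylcellulose (10 mL kg^-1), sonicated and given as a single gavage dose of 100, 300 or 1000 mg kg^-1 to male and female Crl:CD (SD) rats. Tail blood was taken at 0, 0.5, 2 and 4 h, and plasma tricin was quantified by RP-HPLC; means ± SEMs, n = 3.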

[15] = tested on: Plasma; assay: Plasma concentration in Crl:CD (SD) rat at 300 mg/kg, po after 0.5 to 4 hrs; format: ADME, organism-based; design: dose 300 mg/kg, route oral; conditions: in vivo; procedure, shortened: as §2
[16] = tested on: Plasma; assay: Plasma concentration in Crl:CD (SD) rat at 1000 mg/kg, po after 0.5 to 4 hrs; format: ADME, organism-based; design: dose 1000 mg/kg, route oral; conditions: in vivo; procedure, shortened: as §2

SMILES	Cmax [1]	Cmax [2]	half-life [3]	Cmax [4]	AUC(0-t) at 8 h [5]	Activity [6]	Activity [7]	Activity [8]	Activity [9]	Activity [10]	Activity [11]	AUC(0-t) at 8 h [12]	AUC(0-t) at 8 h [13]	Cp [14]	Cp [15]	Cp [16]
COc1cc(-c2cc(=O)c3c(O)cc(O)cc3o2)cc(OC)c1OC(=O)N[C@@H](C)C(=O)N[C@@H](CCC(=O)O)C(=O)O	2870 ng/mL	2880 ng/mL	2.75 h	692 ng/mL	10300 ng·h/mL	Non-toxic	Non-toxic	Non-toxic	Non-toxic	Non-toxic	Non-toxic	15100 ng·h/mL	21500 ng·h/mL	–	–	–
COc1cc(-c2cc(=O)c3c(O)cc(O)cc3o2)cc(OC)c1O [TRICIN]	–	–	–	–	–	–	–	–	–	–	–	–	–	< 60 ng/mL	< 60 ng/mL	< 60 ng/mL
